According to ChEMBL document CHEMBL1153955, “Indolylarylsulfones bearing natural and unnatural amino acids. Discovery of potent inhibitors of HIV-1 non-nucleoside wild type and resistant mutant strains reverse transcriptase and coxsackie B4 virus” (J Med Chem, 2009):
pEC50, pIC50: −log10 of the molar value.

Assays:
[1] = biological target: Human immunodeficiency virus type 1 reverse transcriptase (Human immunodeficiency virus 1, UniProt Q72547); assay: Inhibition of HIV1 reverse transcriptase p66/p51; conditions: read-out: IC50
[2] = system: Influenza A virus H3N2; assay: Antiviral activity against influenza H3N2 virus in MDCK cells assessed as reduction of virus-induced cytopathicity by MTS method; type: functional, organism-based
[3] = Cytotoxicity against human HeLa cells assessed as drug level causing microscopically detectable alteration of normal cell morphology after 3 days; type: cell-based
Method in brief: (§1)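 Serial compound dilutions added to confluent HeLa or Vero monolayers. MCC = minimum concentration causing microscopically detectable alteration of cell morphology after 3 days of incubation.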

[4] = Cytotoxicity against human HEL cells assessed as drug level causing microscopically detectable alteration of normal cell morphology after 3 days; type: cell-based
[5] = system: Human immunodeficiency virus 2; assay: Antiviral activity against HIV2 ROD in human CEM cells assessed as protection against virus-induced cytopathicity after 4 days; type: functional, organism-based; conditions: Human immunodeficiency virus 2, ROD, CCRF-CEM, 96 h
Method in brief: (§2)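 CEM cells (~3 × 10⁵ cells/mL) infected with ~100 CCID₅₀ per mL of HIV-1 (IIIB) or HIV-2 (ROD), then seeded into wells containing compound dilutions. After 4 days at 37 °C, syncytium (giant cell) formation was examined microscopically. EC₅₀ = concentration protecting CEM cells from HIV cytopathicity by 50%.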

[6] = system: Influenza B virus; assay: Antiviral activity against influenza B virus in MDCK cells assessed as reduction of virus-induced cytopathicity by visual cytopathic effect scoring method; type: functional, organism-based
[7] = system: Coxsackievirus B4; assay: Antiviral activity against Coxsackievirus B4 in african green monkey Vero cells assessed as protection against virus-induced cytopathicity; type: functional, organism-based; conditions: Enterovirus B
Method in brief: (§3)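 Confluent cell monolayers inoculated with 100 CCID₅₀ virus. After 1-2 h adsorption, residual virus removed and cultures incubated with varying compound concentrations. Cytopathicity scored once it reached completion in untreated infected controls. EC₅₀ = dose reducing virus-induced cytopathogenicity by 50%.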

[8] = Antiproliferative activity against human Molt4/C8 cells after 3 days; type: cell-based; conditions: MOLT-4, 72 h
Method in brief: (§4)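 Cells seeded at 5 × 10⁴ to 7.5 × 10⁴ cells/200 µL with or without serial compound dilutions; incubated at 37 °C for 2 days (L1210) or 3 days (Molt4/C8, CEM). Cell numbers counted with a Coulter counter. CC₅₀ = concentration reducing proliferation by 50% versus untreated controls, read from plots of cell number (% of control) against concentration. Means of at least two independent experiments.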

[9] = system: Felid alphaherpesvirus 1; assay: Antiviral activity against Feline herpesvirus in feline […] cells assessed as inhibition of virus-induced cytopathicity; type: functional, organism-based
[10] = system: Coxsackievirus B4; assay: Antiviral activity against Coxsackievirus B4 in human HeLa cells assessed as protection against virus-induced cytopathicity; type: functional, organism-based; conditions: Enterovirus B; method in brief: as §3
[11] = system: Human alphaherpesvirus 2; assay: Antiviral activity against HSV2 G in human HEL cells assessed as protection against virus-induced cytopathicity; type: functional, organism-based; conditions: Human alphaherpesvirus 2, strain G; method in brief: as §3
[12] = system: Sindbis virus; assay: Antiviral activity against Sindbis virus in african green monkey Vero cells assessed as protection against virus-induced cytopathicity; type: functional, organism-based; method in brief: as §3
[13] = Cytotoxicity against african green monkey Vero cells assessed as drug level causing microscopically detectable alteration of normal cell morphology after 3 days; type: cell-based; conditions: chlorocebus sabaeus; method in brief: as §1
[14] = system: Respiratory syncytial virus; assay: Antiviral activity against RSV Long in human HeLa cells assessed as protection against virus-induced cytopathicity; type: functional, organism-based; method in brief: as §3
[15] = system: CCRF-CEM; assay: Antiproliferative activity against human CEM cells after 3 days; type: cell-based; conditions: 72 h; method in brief: as §4
[16] = system: Human alphaherpesvirus 1; assay: Antiviral activity against thymidine kinase deficient and acyclovir resistant HSV1 KOS in human HEL cells assessed as protection against virus-induced cytopathicity; type: functional, organism-based; conditions: Human alphaherpesvirus 1, KOS
[17] = system: Vesicular stomatitis virus; assay: Antiviral activity against VSV in human HEL cells assessed as protection against virus-induced cytopathicity; type: functional, organism-based
[18] = Cytotoxicity against MDCK cells assessed as drug level causing microscopically detectable alteration of normal cell morphology; type: cell-based, Canis lupus familiaris; conditions: dog
[19] = system: Vesicular stomatitis virus; assay: Antiviral activity against VSV in human HeLa cells assessed as protection against virus-induced cytopathicity; type: functional, organism-based
[20] = system: Feline coronavirus; assay: Antiviral activity against Feline coronavirus in feline […] cells assessed as inhibition of virus-induced cytopathicity; type: functional, organism-based; conditions: Alphacoronavirus 1
[21] = system: Influenza A virus; assay: Antiviral activity against influenza H1N1 virus in MDCK cells assessed as reduction of virus-induced cytopathicity by MTS method; type: functional, organism-based; conditions: Influenza A virus, H1N1, MDCK
[22] = system: Influenza A virus H3N2; assay: Antiviral activity against influenza H3N2 virus in MDCK cells assessed as reduction of virus-induced cytopathicity by visual cytopathic effect scoring method; type: functional, organism-based
[23] = system: Mammalian orthoreovirus 1; assay: Antiviral activity against Reovirus 1 in african green monkey Vero cells assessed as protection against virus-induced cytopathicity; type: functional, organism-based; conditions: Mammalian orthoreovirus 1, Vero; method in brief: as §3
[24] = Cytotoxicity against feline CRFK cells by MTS assay; type: cell-based, Felis catus; conditions: cat
[25] = system: L1210; assay: Antiproliferative activity against mouse L1210 cells after 2 days; type: cell-based; conditions: L1210, 48 h; method in brief: as §4
[26] = Cytotoxicity against MDCK cells by MTS assay; type: cell-based, Canis lupus familiaris; conditions: dog
[27] = system: Influenza B virus; assay: Antiviral activity against influenza B virus in MDCK cells assessed as reduction of virus-induced cytopathicity by MTS method; type: functional, organism-based
[28] = biological target: Human immunodeficiency virus type 1 reverse transcriptase (Human immunodeficiency virus 1, UniProt Q72547, Y181I); assay: Inhibition of HIV1 reverse transcriptase p66/p51 Y181I mutant; conditions: read-out: IC50
Method in brief: (§5)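 Substrate was 0.5 µg poly(rA)/oligo(dT) 10:1 (0.3 µM 3′-OH ends) with 10 µM [³H]dTTP, at 37 °C. Acid-precipitable radioactivity was counted on GF/C filters after TCA washes.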

[29] = system: Human alphaherpesvirus 1; assay: Antiviral activity against HSV1 KOS in human HEL cells assessed as protection against virus-induced cytopathicity; type: functional, organism-based; conditions: Human alphaherpesvirus 1, KOS
[30] = system: Human immunodeficiency virus 1; assay: Antiviral activity against HIV1 3B in human CEM cells assessed as protection against virus-induced cytopathicity after 4 days; type: functional, organism-based; conditions: Human immunodeficiency virus 1, 3B, CCRF-CEM, 96 h; method in brief: as §2
[31] = system: Vaccinia virus; assay: Antiviral activity against Vaccinia virus Lederle in human HEL cells assessed as protection against virus-induced cytopathicity; type: functional, organism-based; conditions: Orthopoxvirus vaccinia
[32] = system: Influenza A virus; assay: Antiviral activity against influenza H1N1 virus in MDCK cells assessed as reduction of virus-induced cytopathicity by visual cytopathic effect scoring method; type: functional, organism-based
[33] = system: Punta Toro virus; assay: Antiviral activity against Punta Toro virus in african green monkey Vero cells assessed as protection against virus-induced cytopathicity; type: functional, organism-based; method in brief: as §3
[34] = biological target: Human immunodeficiency virus type 1 reverse transcriptase (Human immunodeficiency virus 1, UniProt Q72547, K103N); assay: Inhibition of HIV1 reverse transcriptase p66/p51 K103N mutant; conditions: read-out: IC50; method in brief: as §5
[35] = system: Human respirovirus 3; assay: Antiviral activity against Parainfluenza virus type 3 in african green monkey Vero cells assessed as protection against virus-induced cytopathicity; type: functional, organism-based; conditions: Human respirovirus 3, Vero; method in brief: as §3
[36] = biological target: Human immunodeficiency virus type 1 reverse transcriptase (Human immunodeficiency virus 1, UniProt Q72547, L100I); assay: Inhibition of HIV1 reverse transcriptase p66/p51 L100I mutant; conditions: read-out: IC50; method in brief: as §5

SMILES: Cc1cc(C)cc(S(=O)(=O)c2c(C(=O)NCCC(N)=O)[nH]c3ccc(Cl)c(F)c23)c1
- pIC50 [1]: 7.47
- pEC50 [2]: < 4.70
- MCC at 72 h [3]: 100 µM
- MCC at 72 h [4]: 100 µM
- pEC50 [5]: < 5.00
- pEC50 [6]: < 4.70
- pEC50 [7]: < 4.70
- pIC50 [8]: 4.48
- pEC50 [9]: < 4.70
- pEC50 [10]: 5.05
- pEC50 [11]: < 4.70
- pEC50 [12]: < 4.70
- MCC at 72 h [13]: 100 µM
- pEC50 [14]: 4.80
- pIC50 [15]: 4.52
- pEC50 [16]: < 4.70
- pEC50 [17]: < 4.70
- MCC [18]: 100 µM
- pEC50 [19]: < 4.70
- pEC50 [20]: < 4.70
- pEC50 [21]: < 4.70
- pEC50 [22]: < 4.70
- pEC50 [23]: < 4.70
- CC50 [24]: 45.3 µM
- pIC50 [25]: 4.38
- CC50 [26]: 24.3 µM
- pEC50 [27]: < 4.70
- pIC50 [28]: 5.14
- pEC50 [29]: < 4.70
- pEC50 [30]: 8.70
- pEC50 [31]: < 4.70
- pEC50 [32]: < 4.70
- pEC50 [33]: < 4.70
- pIC50 [34]: 6.11
- pEC50 [35]: < 4.70
- pIC50 [36]: 6.89

SMILES: Cc1cc(C)cc(S(=O)(=O)c2c(C(=O)NC(C)C(N)=O)[nH]c3ccc(Br)cc23)c1 (stereo not drawn)
- pIC50 [1]: 7.80
- pEC50 [2]: < 3.10
- MCC at 72 h [3]: 20 µM
- MCC at 72 h [4]: 20 µM
- pEC50 [5]: < 5.00
- pEC50 [6]: < 3.10
- pEC50 [7]: < 5.40
- pIC50 [8]: 5.06
- pEC50 [9]: < 5.40
- pEC50 [10]: 5.70
- pEC50 [11]: < 5.40
- pEC50 [12]: < 5.40
- MCC at 72 h [13]: 20 µM
- pEC50 [14]: 5.40
- pIC50 [15]: 5.00
- pEC50 [16]: < 5.40
- pEC50 [17]: < 5.40
- MCC [18]: 4 µM
- pEC50 [19]: < 5.40
- pEC50 [20]: < 5.40
- pEC50 [21]: < 3.10
- pEC50 [22]: < 3.10
- pEC50 [23]: < 5.40
- CC50 [24]: 9.2 µM
- pIC50 [25]: 5.00
- CC50 [26]: 1.7 µM
- pEC50 [27]: < 3.10
- pIC50 [28]: 5.74
- pEC50 [29]: < 5.40
- pEC50 [30]: 8.72
- pEC50 [31]: < 5.40
- pEC50 [32]: < 3.10
- pEC50 [33]: < 5.40
- pIC50 [34]: 6.29
- pEC50 [35]: < 5.40
- pIC50 [36]: 7.39

SMILES: Cc1cc(C)cc(S(=O)(=O)c2c(C(=O)NC(C)CS(N)(=O)=O)[nH]c3ccc(Cl)c(F)c23)c1 (stereo not drawn)
- pIC50 [1]: 7.44
- pEC50 [2]: < 5.40
- MCC at 72 h [3]: 20 µM
- MCC at 72 h [4]: 20 µM
- pEC50 [5]: < 5.00
- pEC50 [6]: < 5.40
- pEC50 [7]: 4.92
- pIC50 [8]: 4.92
- pEC50 [9]: < 5.40
- pEC50 [10]: < 5.40
- pEC50 [11]: < 5.40
- pEC50 [12]: 4.70
- MCC at 72 h [13]: 100 µM
- pEC50 [14]: < 5.40
- pIC50 [15]: 4.80
- pEC50 [16]: < 5.40
- pEC50 [17]: < 5.40
- MCC [18]: 20 µM
- pEC50 [19]: < 5.40
- pEC50 [20]: < 5.40
- pEC50 [21]: < 5.40
- pEC50 [22]: < 5.40
- pEC50 [23]: < 4.70
- CC50 [24]: 15 µM
- pIC50 [25]: 4.74
- CC50 [26]: 7.3 µM
- pEC50 [27]: < 5.40
- pIC50 [28]: < 4.40
- pEC50 [29]: < 5.40
- pEC50 [30]: 8.41
- pEC50 [31]: < 5.40
- pEC50 [32]: < 5.40
- pEC50 [33]: < 4.70
- pIC50 [34]: 8.52
- pEC50 [35]: < 4.70
- pIC50 [36]: 6.57
